{
  "source": "ChEMBL document CHEMBL1149671",
  "about": "“Enantiopure five-membered cyclicdiamine derivatives as potent and selective inhibitors of factor Xa. Improving in vitro metabolic stability via core modifications” (Bioorg Med Chem Lett, 2007)",
  "key": {"Coagulation factor X [1]": {"target": "T1, Coagulation factor X (Homo sapiens, UniProt P00742)", "T1 sequence (P00742 41-179 limits assumed)": "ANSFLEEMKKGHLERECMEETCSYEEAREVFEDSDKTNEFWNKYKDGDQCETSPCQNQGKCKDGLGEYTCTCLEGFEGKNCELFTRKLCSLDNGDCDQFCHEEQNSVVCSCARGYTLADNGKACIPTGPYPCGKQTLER", "T1 sequence (P00742 235-488 limits assumed)": "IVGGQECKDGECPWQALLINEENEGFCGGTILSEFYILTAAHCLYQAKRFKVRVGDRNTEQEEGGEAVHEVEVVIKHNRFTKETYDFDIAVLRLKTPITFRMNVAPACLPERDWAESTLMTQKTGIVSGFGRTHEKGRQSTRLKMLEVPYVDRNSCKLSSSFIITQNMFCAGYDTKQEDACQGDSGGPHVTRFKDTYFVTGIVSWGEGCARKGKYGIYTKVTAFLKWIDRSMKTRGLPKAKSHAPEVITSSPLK", "test": "Inhibition of human factor 10a in presence of prothrombin at 25 degC", "summary_of_the_method": "(§1)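 Purified human factor Xa. […] Prothrombinase-type inhibition measured with prothrombin as substrate at 25 °C, and with saturating prothrombin at 37 °C. Values are averages of at least 2 determinations.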"}, "Coagulation factor X [2]": {"target": "T1, Coagulation factor X", "test": "Inhibition of human factor 10a in presence of saturating prothrombin at 37 degC", "summary_of_the_method": "as §1"}, "[3]": {"target": "Vitamin K-dependent protein C (Homo sapiens, UniProt P04070)", "sequence (P04070 43-197 limits assumed)": "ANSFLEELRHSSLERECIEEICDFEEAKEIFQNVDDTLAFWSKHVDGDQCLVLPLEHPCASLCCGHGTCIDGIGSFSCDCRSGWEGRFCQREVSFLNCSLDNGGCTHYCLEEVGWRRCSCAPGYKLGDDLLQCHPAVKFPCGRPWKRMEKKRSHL", "sequence (P04070 212-461 limits assumed)": "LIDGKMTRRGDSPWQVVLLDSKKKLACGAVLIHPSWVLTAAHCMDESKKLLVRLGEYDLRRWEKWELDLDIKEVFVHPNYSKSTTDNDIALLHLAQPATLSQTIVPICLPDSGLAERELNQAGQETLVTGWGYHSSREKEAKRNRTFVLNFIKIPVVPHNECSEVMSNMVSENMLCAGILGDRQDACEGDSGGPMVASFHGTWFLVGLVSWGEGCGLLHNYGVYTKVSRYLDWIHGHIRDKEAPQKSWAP", "test": "Inhibition of human activated protein C"}, "Coagulation factor X [4]": {"target": "T1, Coagulation factor X", "test": "Inhibition of human factor 10a"}, "Liver microsomes": {"tested_on": "Liver microsomes", "test": "Metabolic stability in human liver microsomes assessed as microsomal intrinsic clearance rate", "type": "ADME, Microsome", "summary_of_the_method": "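Human liver microsomes, 10-min incubation. Metabolic stability given as % compound remaining. Microsomal intrinsic clearance rate (nmol/min/mg) is based on the % remaining after 10 min.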"}, "[5]": {"test": "Cytotoxicity against HEK cells", "type": "cell-based", "details": "Homo sapiens, HEK293"}, "Coagulation factor XI": {"target": "Coagulation factor XI (Homo sapiens, UniProt P03951)", "sequence (P03951 19-387 limits assumed)": "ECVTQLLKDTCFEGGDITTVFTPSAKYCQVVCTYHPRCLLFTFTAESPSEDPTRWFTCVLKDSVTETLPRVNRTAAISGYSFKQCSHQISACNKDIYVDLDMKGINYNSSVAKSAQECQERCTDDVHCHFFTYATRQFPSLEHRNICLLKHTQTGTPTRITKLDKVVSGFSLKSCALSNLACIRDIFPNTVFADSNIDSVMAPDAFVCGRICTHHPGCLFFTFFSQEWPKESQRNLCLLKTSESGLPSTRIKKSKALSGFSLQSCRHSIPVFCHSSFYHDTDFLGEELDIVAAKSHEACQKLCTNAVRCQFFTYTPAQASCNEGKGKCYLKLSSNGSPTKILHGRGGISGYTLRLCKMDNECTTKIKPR", "sequence (P03951 388-625 limits assumed)": "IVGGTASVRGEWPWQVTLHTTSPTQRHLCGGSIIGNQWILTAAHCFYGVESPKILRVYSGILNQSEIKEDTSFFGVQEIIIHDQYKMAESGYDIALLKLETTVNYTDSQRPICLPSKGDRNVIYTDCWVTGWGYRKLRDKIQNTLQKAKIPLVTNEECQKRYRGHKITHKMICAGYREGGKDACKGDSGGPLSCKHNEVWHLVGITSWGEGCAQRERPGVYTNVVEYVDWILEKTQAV", "test": "Inhibition of human factor 11a"}, "Coagulation factor VII": {"target": "T2, Coagulation factor VII (Homo sapiens, UniProt P08709)", "T2 sequence (P08709 whole entry)": "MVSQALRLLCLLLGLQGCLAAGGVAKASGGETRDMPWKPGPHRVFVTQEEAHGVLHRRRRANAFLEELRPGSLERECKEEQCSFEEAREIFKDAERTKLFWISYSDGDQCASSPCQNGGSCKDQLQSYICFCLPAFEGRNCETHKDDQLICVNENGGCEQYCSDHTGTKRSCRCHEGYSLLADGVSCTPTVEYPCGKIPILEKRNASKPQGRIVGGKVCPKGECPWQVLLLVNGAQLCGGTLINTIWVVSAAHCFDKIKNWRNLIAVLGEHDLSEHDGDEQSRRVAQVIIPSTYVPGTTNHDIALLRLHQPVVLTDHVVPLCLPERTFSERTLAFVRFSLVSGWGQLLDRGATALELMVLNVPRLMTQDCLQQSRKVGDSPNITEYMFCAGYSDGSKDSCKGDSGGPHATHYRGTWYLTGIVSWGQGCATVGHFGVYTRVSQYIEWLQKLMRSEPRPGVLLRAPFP", "test": "Inhibition of human factor 7a"}, "[6]": {"test": "Inhibition of human chymotrypsin"}, "Plasma kallikrein": {"target": "Plasma kallikrein (Homo sapiens, UniProt P03952)", "sequence (P03952 20-390 limits assumed)": "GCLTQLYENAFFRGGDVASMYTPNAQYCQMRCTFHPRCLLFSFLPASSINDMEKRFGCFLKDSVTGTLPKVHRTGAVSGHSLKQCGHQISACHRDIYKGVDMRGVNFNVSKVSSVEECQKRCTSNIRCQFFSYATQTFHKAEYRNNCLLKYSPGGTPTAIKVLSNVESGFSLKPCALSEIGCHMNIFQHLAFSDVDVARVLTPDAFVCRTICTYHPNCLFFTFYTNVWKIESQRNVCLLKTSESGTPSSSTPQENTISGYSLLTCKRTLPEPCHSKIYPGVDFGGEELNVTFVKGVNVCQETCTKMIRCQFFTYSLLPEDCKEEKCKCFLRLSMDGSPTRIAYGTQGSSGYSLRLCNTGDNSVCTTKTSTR", "sequence (P03952 391-638 limits assumed)": "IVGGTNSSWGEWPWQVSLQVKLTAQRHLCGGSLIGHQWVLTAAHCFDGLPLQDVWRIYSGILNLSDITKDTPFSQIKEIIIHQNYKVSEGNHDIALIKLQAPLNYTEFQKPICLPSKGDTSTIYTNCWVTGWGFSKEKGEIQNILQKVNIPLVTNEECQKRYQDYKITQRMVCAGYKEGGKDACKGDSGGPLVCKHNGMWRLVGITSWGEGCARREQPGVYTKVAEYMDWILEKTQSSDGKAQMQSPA", "test": "Inhibition of human plasma kallikrein", "type": "cell-free"}, "Trypsin": {"target": "Trypsin (Homo sapiens, UniProt P07477+P07478+P35030)", "test": "Inhibition of human trypsin", "type": "protein assay"}, "Prothrombin": {"target": "Prothrombin (Homo sapiens, UniProt P00734)", "test": "Inhibition of human thrombin"}, "Plasminogen": {"target": "Plasminogen (Homo sapiens, UniProt P00747)", "sequence (P00747 97-580 limits assumed)": "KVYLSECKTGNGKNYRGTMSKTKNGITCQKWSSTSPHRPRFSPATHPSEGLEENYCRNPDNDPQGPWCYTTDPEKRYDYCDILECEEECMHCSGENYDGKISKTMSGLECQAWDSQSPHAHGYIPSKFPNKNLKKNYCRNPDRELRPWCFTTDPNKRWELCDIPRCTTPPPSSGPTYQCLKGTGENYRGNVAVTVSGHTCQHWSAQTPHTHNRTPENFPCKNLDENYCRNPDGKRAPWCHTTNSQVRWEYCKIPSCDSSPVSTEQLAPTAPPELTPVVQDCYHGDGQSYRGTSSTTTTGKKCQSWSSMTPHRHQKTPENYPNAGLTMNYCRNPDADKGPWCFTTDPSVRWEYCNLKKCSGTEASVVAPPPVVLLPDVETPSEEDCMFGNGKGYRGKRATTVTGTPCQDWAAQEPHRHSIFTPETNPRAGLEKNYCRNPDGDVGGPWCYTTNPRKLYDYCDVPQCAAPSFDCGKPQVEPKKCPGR", "sequence (P00747 581-810 limits assumed)": "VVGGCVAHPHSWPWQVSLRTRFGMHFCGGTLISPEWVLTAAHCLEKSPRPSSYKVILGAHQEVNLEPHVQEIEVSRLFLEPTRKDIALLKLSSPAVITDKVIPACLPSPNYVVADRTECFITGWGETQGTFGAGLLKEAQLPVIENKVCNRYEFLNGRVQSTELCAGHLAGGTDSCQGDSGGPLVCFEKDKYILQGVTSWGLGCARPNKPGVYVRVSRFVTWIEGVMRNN", "test": "Inhibition of human Plasmin"}, "[7]": {"target": "Tissue-type plasminogen activator (Homo sapiens, UniProt P00750)", "sequence (P00750 whole entry)": "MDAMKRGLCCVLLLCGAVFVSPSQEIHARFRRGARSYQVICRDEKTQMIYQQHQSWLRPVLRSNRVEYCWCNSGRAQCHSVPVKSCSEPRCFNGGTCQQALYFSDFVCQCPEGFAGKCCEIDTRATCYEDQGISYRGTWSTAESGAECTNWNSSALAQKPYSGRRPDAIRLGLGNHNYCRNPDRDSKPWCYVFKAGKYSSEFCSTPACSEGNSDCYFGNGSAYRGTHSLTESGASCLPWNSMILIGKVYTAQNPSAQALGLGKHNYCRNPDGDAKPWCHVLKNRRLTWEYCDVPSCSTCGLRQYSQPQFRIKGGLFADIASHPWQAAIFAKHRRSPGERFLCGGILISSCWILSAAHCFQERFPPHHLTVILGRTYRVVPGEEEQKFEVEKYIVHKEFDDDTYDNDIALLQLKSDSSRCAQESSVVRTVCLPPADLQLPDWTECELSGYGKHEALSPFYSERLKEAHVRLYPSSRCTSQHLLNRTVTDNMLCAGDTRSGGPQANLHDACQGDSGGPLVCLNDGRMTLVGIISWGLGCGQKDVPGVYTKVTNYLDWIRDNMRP", "test": "Inhibition of human tissue plasminogen activator"}, "[8]": {"target": "Urokinase-type plasminogen activator (Homo sapiens, UniProt P00749)", "test": "Inhibition of human urokinase"}, "[9]": {"test": "Permeability across Caco-2 cells", "type": "ADME, cell-based", "details": "human, read-out: permeability"}, "[10]": {"test": "Clearance in dog at 0.5 mg/kg, iv", "type": "ADME, organism-based, Canis lupus familiaris", "design": "dose 0.5 mg/kg, route intravenous", "details": "in vivo", "summary_of_the_method": "(§2)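 Dogs. Intravenous dose 0.5 mg/kg, used for clearance (L/kg/h), steady-state volume of distribution (L/kg) and iv half-life.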"}, "[11]": {"test": "Volume of distribution at steady state in dog at 0.5 mg/kg, iv", "type": "ADME, organism-based, Canis lupus familiaris", "design": "dose 0.5 mg/kg, route intravenous", "details": "in vivo, read-out: Vdss", "summary_of_the_method": "as §2"}, "[12]": {"test": "Half life in dog at 0.5 mg/kg, iv", "type": "ADME, organism-based, Canis lupus familiaris", "design": "dose 0.5 mg/kg, route intravenous", "details": "in vivo", "summary_of_the_method": "as §2"}, "[13]": {"test": "Half life in dog at 0.2 mg/kg, po", "type": "ADME, organism-based, Canis lupus familiaris", "design": "dose 0.2 mg/kg, route oral", "details": "in vivo"}, "[14]": {"test": "Bioavailability in dog at 0.2 mg/kg, po", "type": "ADME, organism-based, Canis lupus familiaris", "details": "in vivo", "summary_of_the_method": "as §2"}, "Coagulation factor X [15]": {"target": "T1, Coagulation factor X", "test": "Inhibition of human factor 10a in presence of tripeptide substrate at 25 degC"}, "Coagulation factor X [16]": {"target": "T1, Coagulation factor X", "test": "Inhibition of human factor 10a in presence of tripeptide substrate at 37 degC"}},
  "data": [
    {"smiles": "CCOC(=O)N1C[C@H](NC(=O)c2ccc(-n3ccccc3=O)cc2)[C@H](NC(=O)c2ccc(Cl)s2)C1", "values": [
      {"measurement": "Ki", "setting": "Coagulation factor X [1]", "value": 0.0075, "unit": "µM"},
      {"measurement": "Ki", "setting": "Coagulation factor X [2]", "value": 0.03, "unit": "µM"},
      {"measurement": "Ki", "setting": "[3]", "value": "> 21", "unit": "µM"},
      {"measurement": "Ki", "setting": "Coagulation factor X [4]", "value": 0.0005, "unit": "µM"},
      {"measurement": "CL", "setting": "Liver microsomes", "value": 0, "unit": "nmol/mg/min"},
      {"measurement": "IC50", "setting": "[5]", "value": "> 100", "unit": "µM"},
      {"measurement": "Ki", "setting": "Coagulation factor XI", "value": 7.38, "unit": "µM"},
      {"measurement": "Ki", "setting": "Coagulation factor VII", "value": "> 11", "unit": "µM"},
      {"measurement": "Ki", "setting": "[6]", "value": "> 20", "unit": "µM"},
      {"measurement": "Ki", "setting": "Plasma kallikrein", "value": "> 6", "unit": "µM"},
      {"measurement": "Ki", "setting": "Trypsin", "value": "> 5", "unit": "µM"},
      {"measurement": "Ki", "setting": "Prothrombin", "value": 4.02, "unit": "µM"},
      {"measurement": "Ki", "setting": "Plasminogen", "value": "> 22", "unit": "µM"},
      {"measurement": "Ki", "setting": "[7]", "value": "> 21", "unit": "µM"},
      {"measurement": "Ki", "setting": "[8]", "value": "> 14", "unit": "µM"},
      {"measurement": "Papp", "setting": "[9]", "value": 25, "unit": "nm/s"},
      {"measurement": "clearance", "setting": "[10]", "value": 2.6, "unit": "L/h/kg"},
      {"measurement": "Vd", "setting": "[11]", "value": 2.4, "unit": "L/kg"},
      {"measurement": "half-life", "setting": "[12]", "value": 1.4, "unit": "h"},
      {"measurement": "half-life", "setting": "[13]", "value": 2.7, "unit": "h"},
      {"measurement": "bioavailability", "setting": "[14]", "value": 25, "unit": "%"},
      {"measurement": "Ki", "setting": "Coagulation factor X [15]", "value": 0.00073, "unit": "µM"},
      {"measurement": "Ki", "setting": "Coagulation factor X [16]", "value": 0.0026, "unit": "µM"}
    ]}
  ]
}
